# OX1R antag-1: antagonists of human orexin 1 receptor (OX1R) | 330,000 tested, 1.8% active | inhibition, % at 6.6 µM | OX1R-expressing cells, FRET antagonist read-out | AID 485270, 2010; in the data active means inhibition mostly above about 38%, no sharp cut-off; inactive means mostly below about 40%;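 further: 0% = agonist challenge alone and 100% = reference antagonist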
# Target sequence (O43613 whole entry, looked up): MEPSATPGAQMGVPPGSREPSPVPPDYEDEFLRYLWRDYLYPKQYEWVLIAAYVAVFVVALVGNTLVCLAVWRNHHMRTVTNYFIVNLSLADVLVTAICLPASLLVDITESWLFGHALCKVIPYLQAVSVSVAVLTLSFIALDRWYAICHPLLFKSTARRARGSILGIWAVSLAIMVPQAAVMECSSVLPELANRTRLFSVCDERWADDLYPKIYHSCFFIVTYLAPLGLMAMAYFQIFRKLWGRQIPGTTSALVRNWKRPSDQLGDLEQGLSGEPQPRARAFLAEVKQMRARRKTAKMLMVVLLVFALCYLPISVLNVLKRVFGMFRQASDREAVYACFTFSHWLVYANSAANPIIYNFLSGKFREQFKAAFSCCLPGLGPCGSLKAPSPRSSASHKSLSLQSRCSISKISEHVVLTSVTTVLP
# CHO parental Ca: ATP-evoked calcium signal inhibitors, parental CHO, primary screen, counter-screen for OX1R antagonist project, cell-based, fluorescence, Fluo-8 calcium dye; inhibition, % at 5.6 µM; 330,000 tested, 0.63% active; parental CHO-K1, ATP-induced calcium, Fluo-8 fluorescence; AID 463079, 2010;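 active means inhibition above that plate's mean sample inhibition plus 3 SD, cut at about 26% in these data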;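 further: 0% = ATP-challenged DMSO wells and 100% = DMSO wells without ATP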
#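 Measured by: calcium-sensitive Fluo-8 fluorescence / Test system: CHO parental line / Controls: ATP-challenged DMSO wells low, unchallenged DMSO wells high / Measure: % inhibition / Compound: single nominal dose of 5.6 µM per compound / Replicates: single well per compound, no replicates / Reagent: ATP as calcium-mobilizing challenge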
# TAAR1 antagonist: human TAAR1 antagonists, primary screen, Fluo-8 calcium fluorescence, CHO RD-HGA16 cells | Trace amine-associated receptor 1 (Homo sapiens), Q96RJ0 | antagonist | inhibition, % at 3 µM | 360,000 tested, 1.5% active;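 active means inhibition above a per-plate cutoff, the mean inhibition of test compounds on that plate plus 3 SD, cut at about 49% in these data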;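 further: 0% = DMSO plus EC80 beta-PEA response and 100% = DMSO alone without agonist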
#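 test system = CHO RD-HGA16 cells bearing hTAAR1 | replication = singlicate | controls = DMSO-only wells and EC80 β-PEA-stimulated wells | reagent = EC80 β-phenethylamine stimulus | read-out basis = percent inhibition of PEA-evoked calcium signal, max/basal emission ratio | schedule = seeding 17-24 h prior, 75-min 37 °C, 30-min RT dye loading | signal = kinetic Fluo-8 calcium fluorescence measurement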
# OX1R antag-2: OX1R (HCRTR1) antagonists, primary screen, fluorescence, CHO/OX1R cells, Fluo-8 calcium, orexin A; Orexin/Hypocretin receptor type 1 (Homo sapiens), O43613; Fluo-8 calcium fluorescence; inhibition, % at 5 µM; 330,000 tested, 0.43% active;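 active means inhibition above its plate's threshold, mean inhibition of all tested compounds on the plate plus 3 SD, cut at about 37% in these data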;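 further: 0% = orexin A challenge wells and 100% = SB-334867-A antagonist wells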
# TAAR1 ag: human TAAR1 agonists, primary screen, Fluo-8 calcium fluorescence, CHO RD-HGA16 cells; Trace amine-associated receptor 1 (Homo sapiens), Q96RJ0; vehicle wells 0%, saturating PEA agonist 100%; activation, % at 3 µM; 360,000 tested, 0.99% active;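 active means activation above the mean activation of all test compounds in the run plus 3 SD, cut at about 38% in these data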
#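 test system = CHO RD-HGA16 cells carrying human TAAR1 plus Gα16 | schedule = 17-24 h seeding, 75 min 37 °C dye, 30 min RT | compound dosing = 3 µM single concentration | control set = DMSO and PEA EC100 | replicates = n 1 | signal = Fluo-8 fluorescence, 5 s baseline then 140 s kinetic read | measure = percent activation vs PEA EC100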
# TAAR1 ag confirm: human TAAR1 agonists, retest of hits, confirmation, Fluo-8 calcium fluorescence, CHO RD-HGA16 cells; shares compounds with TAAR1 ag; scaled: DMSO 0%, maximal phenethylamine 100%; activation, % at 3 µM; 2,400 tested, 82% active;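 active means activation above a cutoff set at the run's mean compound activation plus 3 SD, cut at about 39% in these data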
# Ga16 nonsel ag: nonselective calcium mobilization agonists, CHO-Ga16 cells, counter-screen for hTAAR1 agonist project, cell-based, fluorescence, CHO-Ga16 parental line; activation, % at 3 µM; Fluo-8 calcium fluorescence; normalized to maximal ATP response, DMSO zero; shares compounds with TAAR1 ag; 2,400 tested, 50% active;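 active means activation above the run cutoff, the mean activation over all tested wells plus 3 SD, cut at about 12% in these data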;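 further: 0% = DMSO wells and 100% = maximal ATP response on the peak over basal ratio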
# TAAR1 desens: TAAR1 desensitization by agonist hits, confirmation, counter-screen for TAAR1 agonist project, cell-based, fluorescence, tachyphylaxis; inhibition, % at 3 µM; shares compounds with TAAR1 ag; AID 651951, 2012; 2,400 tested, 46% active; CHO RD-HGA16 hTAAR1, Fluo-8 calcium, beta-PEA response inhibition;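 active means inhibition above the run cutoff, the mean inhibition of all test compounds plus 3 SD, cut at about 49% in these data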;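 further: beta-PEA stimulus applied at its EC80; loss of beta-PEA calcium signal after compound pretreatment read as receptor desensitization; 0% = DMSO with beta-PEA at EC80 and 100% = DMSO alone without agonist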
# Ga16 antag count: inhibition of ATP-evoked calcium response in CHO-Ga16 cells, counter-screen for TAAR1 agonist project, cell-based, fluorescence. CHO-Ga16 ATP-induced calcium, Fluo-8 fluorescence. shares compounds with TAAR1 ag. inhibition, % at 3 µM. 2,400 tested, 39% active;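 active means inhibition above the plate's mean compound inhibition plus 3 SD, computed per plate, cut at about 22% in these data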;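 further: 0% = EC80 ATP with DMSO and 100% = DMSO wells without ATP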
# * = called active by the depositor; · = no result shown. Rows were chosen to be rich in hits. Some 3.9% of all compounds tested hit in one or more screens of this group.
SMILES,OX1R antag-1,CHO parental Ca,TAAR1 antagonist,OX1R antag-2,TAAR1 ag,TAAR1 ag confirm,Ga16 nonsel ag,TAAR1 desens,Ga16 antag count
NC1=NC2(CCCCC2)N=C(Nc2ccc(Br)cc2)N1,7,2,18,-15,44*,69*,9,41,0
CCCCCOc1ccc(Br)cc1CSC(=N)N,·,·,93*,·,93*,106*,60*,102*,71*
CCOC(=O)N(C)C[C@H]1OCc2cnnn2CCCC(=O)N([C@H](C)CO)C[C@@H]1C,·,·,-27,·,5,·,·,·,·
CC(C)CC(N)c1csc(Nc2ccc(C(F)(F)F)cn2)n1 (stereo unspecified),·,·,25,·,58*,54*,22*,31,26*
NC(Cc1ccc(Cl)cc1)c1csc(Nc2nccc(C(F)(F)F)n2)n1 (stereo unspecified),·,·,38,·,55*,88*,62*,74*,73*
Nc1nc(Nc2ccccc2)sc1C(=O)c1ccccc1,26,-42,-33,-51,68*,50*,23*,6,-2
FC(F)(F)c1cccnc1Oc1ccc(C2=NCCS2)cc1,8,-11,57*,-11,84*,58*,58*,62*,43*
Nc1sc2c(c1C(=O)NCCc1ccccc1)CCCC2,·,·,64*,·,76*,90*,2,79*,8
O=C(N/N=C/c1ccc(O)c(O)c1)N/N=C/c1ccc(O)c(O)c1,·,·,27,·,98*,83*,-1,73*,1
CN1CCN(C(c2ccc(Br)cc2)c2cc(Cl)c3cccnc3c2O)CC1 (stereo unspecified),7,12,-13,24,69*,121*,88*,76*,43*
NC(Cc1ccccc1)c1csc(Nc2nccc(C(F)(F)F)n2)n1 (stereo unspecified),·,·,20,·,67*,86*,55*,43,48*
Cc1cnc([N+](=O)[O-])n1CCOC(=O)NC(=O)c1ccccc1Cl,24,5,-6,4,3,·,·,·,·
COc1cccc(C(c2sc3ncnn3c2O)N2CCc3ccccc3C2)c1 (stereo unspecified),12,-16,-22,-26,73*,82*,2,46,11
COc1cc(CN2CCc3ccccc3C2)ccc1O,10,14,·,-6,·,·,0,·,4
CC1Nc2ncnc(N3CCc4ccccc4C3)c2N(Cc2ccc(Br)cc2)C1=O (stereo unspecified),19,-20,32,-23,83*,33,2,4,13
Cc1ccc(S(=O)(=O)N(C)CC(=O)Nc2ccccc2)cc1,14,-6,-7,-15,11,·,·,·,·
CCCn1c(SCC(=O)N2CCc3ccccc3C2)nc(O)cc1=O,3,-6,·,-6,·,·,0,·,1
CCOc1cccc(-c2c(C(=O)N/N=C/c3ccoc3)nnn2-c2nonc2N)c1,9,-1,-3,-3,83*,73*,32*,7,9
O=C(NCc1cccnc1)c1cc(C2CCCCN2C(=O)CCCc2ccccc2)on1 (stereo unspecified),·,·,-6,·,4,·,·,·,·
Cc1ccc(OCC(=O)NNC(=S)NC(=O)C2CC2)c(C)c1,·,·,14,·,49*,48*,50*,36,39*
CCc1ccc(Nc2n[n+](-c3ccccc3)c(-c3ccc(OCc4ccccc4)cc3)s2)cc1,14,3,2,-8,1,·,·,·,·
C[C@@H]1CN([C@@H](C)CO)C(=O)CCCn2cc(nn2)CO[C@H]1CN(C)C(=O)Nc1ccc(C(F)(F)F)cc1,·,·,6,·,4,·,·,·,·
CC(C)[C@@H]1Cc2[nH]n(C)c(=O)c2[C@H](c2ccc(F)cc2)O1,·,·,5,·,3,·,·,·,·
CC(CC(=O)Nc1nncs1)c1ccccc1 (stereo unspecified),20,-8,3,-4,2,·,·,·,·
Cc1nn(C)c(C(=O)NNC(=S)NCc2ccco2)c1Br,10,-7,17,-10,80*,-1,5,8,1
SMILES,OX1R antag-1,CHO parental Ca,TAAR1 antagonist,OX1R antag-2,TAAR1 ag,TAAR1 ag confirm,Ga16 nonsel ag,TAAR1 desens,Ga16 antag count
Cc1nn(C)cc1/C=N\NC(=O)c1ccc2c(c1)c(C)c(C)n2Cc1ccccc1,12,-19,-1,-18,10,·,·,·,·
COc1ccc(-c2noc(CCC(=O)NCC3CCN(Cc4cccc(C)c4)CC3)n2)cc1,11,-8,-3,-10,6,·,·,·,·
Cc1ccc(C)c(N2CCN(C(=O)CCc3nc(-c4ccccc4C)no3)CC2)c1,18,-32,14,-8,0,·,·,·,·
CCCc1c2ccccc2nc2ccccc12,38,-20,-33,-18,70*,11,10,-12,-5
Cc1cc(Cl)c(OCCCNC2CCCC2)c(Br)c1,2,2,-3,-29,58*,28,11,5,13
CCC(C)(C)NC(=O)CN(C(=O)CNS(=O)(=O)c1ccc(C)cc1)c1ccc2c(c1)OCCO2,10,-20,-13,-23,52*,82*,26*,12,8
COC(=O)c1cccc(NC(=O)COc2cccc([N+](=O)[O-])c2)c1,16,-12,25,-10,8,·,·,·,·
Cc1cc(C(C)(C)C)cc(C)c1CC1=NCCN1,6,-7,-23,-8,32,·,·,·,·

# High-throughput results (PubChem BioAssay)
